Reference: the RNAGym collection of RNA variant scans (doi:10.1126/science.aae0568)
This sample holds only a part of the variants without activity.

B1: tRNA (parent)
chain: GUUCCGUUGGCGUAAUGGUAACGCGUCUCCCUCCUAAGGAGAAGACUGCGGGUUCGAGUCCCGUACGGAACG

Variants of: B1
Test: yeast fitness relative to wild type (ratio to wild type); higher = fitter; tRNA-Arg(CCU), competitive growth, 37 C, YPD
In short: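 Gene amplicons from the start population and from each of six end populations were read by 100-nucleotide paired-end sequencing. Those end populations came from pooled Saccharomyces cerevisiae strains carrying tRNA-Arg(CCU) gene variants at the native locus, competed in YPD at 37°C for 24 hours. Fitness relative to wild type was worked out from changes in genotype frequencies. Genotypes needed ≥ 100 starting reads, and estimates < 0.5 were set to 0.5.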

Q: For C27G A37C, which yeast fitness is on record?
A: The yeast fitness was 0.911.

Q: With C27G A37C A40G C46U as the variant, how does the yeast fitness read?
A: Its yeast fitness is 0.578.

Q: With C27G A37C G39A A45C as the variant, how does the yeast fitness read?
A: Its yeast fitness is 0.646.

Q: For C27G A37C G52C, which yeast fitness is on record?
A: The yeast fitness was at most 0.5.

Q: With C27G A37G A57C G68C A69C as the variant, how does the yeast fitness read?
A: Its yeast fitness is at most 0.5.

Q: With C27G A37G A70C as the variant, how does the yeast fitness read?
A: Its yeast fitness is 0.533.

Q: For C27G A37G G38A, which yeast fitness is on record?
A: Its yeast fitness is at most 0.5.

Q: Which yeast fitness does the source give for C27G A37G G39A C61G here?
A: Its yeast fitness is 0.821.

Q: Which yeast fitness does the source give for C27G A37G G52U C61U G67A here?
A: The yeast fitness was at most 0.5.

Q: For C27G A37G G63C U64C, which yeast fitness is on record?
A: Its yeast fitness is at most 0.5.

Q: With C27G A37G U53A as the variant, how does the yeast fitness read?
A: The yeast fitness was 0.632.

Q: For C27G A37U A43G, which yeast fitness is on record?
A: Its yeast fitness is at most 0.5.

Q: With C27G A37U C49G U64C A69C as the variant, how does the yeast fitness read?
A: Its yeast fitness is at most 0.5.

Q: With C27G A40G G51A as the variant, how does the yeast fitness read?
A: The yeast fitness was 0.541.

Q: With C27G A40U A57U C66A as the variant, how does the yeast fitness read?
A: The yeast fitness was at most 0.5.

Q: With C27G A40U A70C as the variant, how does the yeast fitness read?
A: Its yeast fitness is at most 0.5.

Q: For C27G A40U C55U, which yeast fitness is on record?
A: The yeast fitness was at most 0.5.

Q: Which yeast fitness does the source give for C27G A42C here?
A: Its yeast fitness is 0.586.

Q: Which yeast fitness does the source give for C27G A42C A65C here?
A: The yeast fitness was at most 0.5.

Q: Which yeast fitness does the source give for C27G A42C A70U here?
A: Its yeast fitness is at most 0.5.

Q: For C27G A42C C55A, which yeast fitness is on record?
A: The yeast fitness was 0.682.

Q: With C27G A42C C62G as the variant, how does the yeast fitness read?
A: The yeast fitness was 0.561.

Q: With C27G A42C G50C G56A C66G as the variant, how does the yeast fitness read?
A: The yeast fitness was at most 0.5.

Q: Which yeast fitness does the source give for C27G A42G here?
A: Its yeast fitness is 0.607.

Q: With C27G A42G A69U as the variant, how does the yeast fitness read?
A: The yeast fitness was at most 0.5.

Q: With C27G A42G U64C as the variant, how does the yeast fitness read?
A: The yeast fitness was at most 0.5.

Q: With C27G A42U A43U as the variant, how does the yeast fitness read?
A: The yeast fitness was 0.594.

Q: With C27G A42U C49U as the variant, how does the yeast fitness read?
A: Its yeast fitness is 0.58.

Q: For C27G A42U G52A, which yeast fitness is on record?
A: Its yeast fitness is at most 0.5.

Q: Which yeast fitness does the source give for C27G A43C here?
A: Its yeast fitness is 0.611.

Q: For C27G A43C C46U C60U, which yeast fitness is on record?
A: The yeast fitness was 0.748.

Q: For C27G A43C C46U G58A, which yeast fitness is on record?
A: Its yeast fitness is 1.02.

Q: Which yeast fitness does the source give for C27G A43C C62U here?
A: The yeast fitness was 0.599.

Q: For C27G A43C C66A, which yeast fitness is on record?
A: The yeast fitness was at most 0.5.

Q: Which yeast fitness does the source give for C27G A43C G56C here?
A: The yeast fitness was at most 0.5.

Q: Which yeast fitness does the source give for C27G A43G C49U here?
A: The yeast fitness was 0.59.

Q: Which yeast fitness does the source give for C27G A43G U47G A70G here?
A: The yeast fitness was at most 0.5.

Q: With C27G A43U A57G as the variant, how does the yeast fitness read?
A: Its yeast fitness is at most 0.5.

Q: For C27G A43U C55G, which yeast fitness is on record?
A: The yeast fitness was at most 0.5.

Q: Which yeast fitness does the source give for C27G A43U U53C here?
A: Its yeast fitness is at most 0.5.

Q: For C27G A43U U59G G68C, which yeast fitness is on record?
A: The yeast fitness was at most 0.5.

Q: Which yeast fitness does the source give for C27G A45G here?
A: The yeast fitness was 0.722.

Q: With C27G A45U A70C as the variant, how does the yeast fitness read?
A: The yeast fitness was 0.614.

Q: With C27G A45U C55A G56A as the variant, how does the yeast fitness read?
A: The yeast fitness was at most 0.5.

Q: For C27G A45U G67A, which yeast fitness is on record?
A: The yeast fitness was at most 0.5.

Q: For C27G A57C C62U, which yeast fitness is on record?
A: Its yeast fitness is 0.511.

Q: Which yeast fitness does the source give for C27G A57C U59A C62G G68A here?
A: The yeast fitness was 0.532.

Q: Which yeast fitness does the source give for C27G A57U U59C here?
A: Its yeast fitness is 0.508.

Q: With C27G A65C as the variant, how does the yeast fitness read?
A: Its yeast fitness is 0.641.

Q: Which yeast fitness does the source give for C27G A65G C66G here?
A: The yeast fitness was at most 0.5.

Q: For C27G A65U G68U, which yeast fitness is on record?
A: The yeast fitness was 0.583.

Q: With C27G A69C as the variant, how does the yeast fitness read?
A: The yeast fitness was 0.654.

Q: Which yeast fitness does the source give for C27G A69G here?
A: Its yeast fitness is 0.652.

Q: For C27G A70G, which yeast fitness is on record?
A: Its yeast fitness is 0.718.

Q: Which yeast fitness does the source give for C27G C29A A43U here?
A: The yeast fitness was at most 0.5.

Q: Which yeast fitness does the source give for C27G C29A C33A A43C here?
A: The yeast fitness was 0.574.

Q: For C27G C29A C55G, which yeast fitness is on record?
A: Its yeast fitness is at most 0.5.

Q: For C27G C29A C62U, which yeast fitness is on record?
A: Its yeast fitness is 0.647.

Q: With C27G C29A G52C as the variant, how does the yeast fitness read?
A: Its yeast fitness is at most 0.5.

Q: Which yeast fitness does the source give for C27G C29G C46A A65G C66U here?
A: The yeast fitness was at most 0.5.

Q: With C27G C29G G51C as the variant, how does the yeast fitness read?
A: The yeast fitness was at most 0.5.

Q: With C27G C29U as the variant, how does the yeast fitness read?
A: Its yeast fitness is 0.578.

Q: For C27G C29U A37G A45G C60A G68A, which yeast fitness is on record?
A: Its yeast fitness is at most 0.5.

Q: Which yeast fitness does the source give for C27G C30A here?
A: The yeast fitness was 0.632.

Q: With C27G C30A U47C as the variant, how does the yeast fitness read?
A: The yeast fitness was 0.535.

Q: With C27G C30G A43C as the variant, how does the yeast fitness read?
A: The yeast fitness was at most 0.5.

Q: For C27G C30G C31U U54C, which yeast fitness is on record?
A: The yeast fitness was at most 0.5.

Q: For C27G C30G C33G A37C G52C, which yeast fitness is on record?
A: Its yeast fitness is at most 0.5.

Q: Which yeast fitness does the source give for C27G C30G C62A here?
A: Its yeast fitness is at most 0.5.

Q: Which yeast fitness does the source give for C27G C30G U64G here?
A: Its yeast fitness is at most 0.5.

Q: With C27G C30U as the variant, how does the yeast fitness read?
A: The yeast fitness was 0.619.

Q: Which yeast fitness does the source give for C27G C30U A42U here?
A: The yeast fitness was 0.651.

Q: Which yeast fitness does the source give for C27G C30U G38C G58A here?
A: The yeast fitness was 0.679.

Q: Which yeast fitness does the source give for C27G C30U G39C A40U G44C U47A G48A U53C C60A here?
A: The yeast fitness was at most 0.5.

Q: For C27G C31A, which yeast fitness is on record?
A: Its yeast fitness is 0.501.

Q: For C27G C31A A37C G50A C61G, which yeast fitness is on record?
A: Its yeast fitness is at most 0.5.

Q: With C27G C31A A70C as the variant, how does the yeast fitness read?
A: The yeast fitness was 0.539.

Q: With C27G C31A C33G C49U G58C as the variant, how does the yeast fitness read?
A: The yeast fitness was at most 0.5.

Q: Which yeast fitness does the source give for C27G C31A C46A G56C here?
A: The yeast fitness was at most 0.5.

Q: With C27G C31A C60G as the variant, how does the yeast fitness read?
A: The yeast fitness was at most 0.5.

Q: For C27G C31A G56A, which yeast fitness is on record?
A: The yeast fitness was at most 0.5.

Q: With C27G C31A G58C as the variant, how does the yeast fitness read?
A: The yeast fitness was at most 0.5.

Q: For C27G C31G, which yeast fitness is on record?
A: The yeast fitness was 0.74.
